According to ChEMBL document CHEMBL3124806, “Imidazopyridine-fused [1,3]-diazepinones: synthesis and antiproliferative activity” (Eur J Med Chem, 2014):
Activity calls are given as the source filed them. The rule behind the calls is not given here.

Legend:
[1] = test system: MDA-MB-435; experiment: Cell cycle arrest in human MDA-MB-435 cells assessed as accumulation at subG1 phase at 5 uM after 48 hrs by propidium iodide staining-based FACS analysis (reference value: 0.1%); type: functional
[2] = target: Cyclin-dependent kinase 1 (Homo sapiens) (UniProt P06493); experiment: Inhibition of human CDK1 at 10 uM
Sequence of Cyclin-dependent kinase 1 (Homo sapiens) (P06493 whole entry, looked up): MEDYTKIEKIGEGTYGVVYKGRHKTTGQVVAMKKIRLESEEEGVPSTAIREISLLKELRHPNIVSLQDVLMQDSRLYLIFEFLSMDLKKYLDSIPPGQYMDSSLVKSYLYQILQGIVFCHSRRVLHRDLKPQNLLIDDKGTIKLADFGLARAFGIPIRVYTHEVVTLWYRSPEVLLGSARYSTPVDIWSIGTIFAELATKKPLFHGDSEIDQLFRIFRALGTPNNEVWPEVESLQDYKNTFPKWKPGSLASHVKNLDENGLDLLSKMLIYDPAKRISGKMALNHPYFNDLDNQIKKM
In short: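 Kinase selectivity panel of 19 protein tyrosine kinases and 30 serine/threonine kinases, run by a contract lab (CEREP). Each compound was tested at a single dose of 10 μM in duplicate.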

[3] = test system: 786-0; experiment: Cytotoxicity against human […] cells after 48 hrs by SRB assay; type: functional; settings: 786-0, 48 h
In short: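 NCI-60 five-dose testing, 100 to 0.01 µM, under a 48 h continuous-exposure protocol. Growth estimated by SRB protein assay, read spectrophotometrically against untreated controls; IC50 derived from the dose-response.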

In the case of `C[C@@H]1NC(c2ccc(Br)cc2)=Nc2nc3ccccn3c2C1=O`, the Activity [1] was 8.6%, the inhibition [2] was “inactive” and the GI50 [3] was 28.3 µM. It also gave a TGI [3] of over 100 µM and a CC50 ([3]; read-out: LC50 (the source's name)) of over 100 µM.
